This excerpt belongs to a sample that is enriched for hits.
T cruzi growth-1 – T. cruzi intracellular proliferation inhibitors, primary screen, cell-based, beta-gal Tulahuen parasites, NIH3T3 host, luminescence; T. cruzi beta-gal in NIH3T3, GalScreen luminescence, 90 h; inhibition, % at 8.34 µM; actives 5.9% (n = 77,000);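 active = mean inhibition above about 93%, with at least 55% of replicates each passing it, limit read from the data, passing the limit was not always enough; inconclusive = only one of those two conditions holds; inactive = neither condition holds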
IDH1 R132H inh – inhibitors of IDH1 R132H reductase, primary screen, biochemical, plate reader, single point; diaphorase/resazurin fluorescence, 60 min; inhibition, % at 10 µM; actives 0.18% (n = 70,000); in the data active = inhibition above about 34%; inconclusive = no clear call, values can overlap the other calls; inactive = below about 11%;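 also: 0% = DMSO and 100% = no enzyme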
GASC1 inh – inhibitors of GASC-1 (KDM4C) histone demethylase, primary screen, biochemical, single concentration HTS | GST-KDM4C 2-372, H3K9me3 peptide, LANCE TR-FRET | inhibition, % at 12.5 µM | actives 0.15% (n = 96,000);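 active = mean replicate inhibition above about 25%, with at least 55% of replicates also reaching it, limit read from the data, passing the limit was not always enough; inconclusive = only one of those two conditions met; inactive = neither condition met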
Target sequence (Q9H3R0 2-372 limits assumed): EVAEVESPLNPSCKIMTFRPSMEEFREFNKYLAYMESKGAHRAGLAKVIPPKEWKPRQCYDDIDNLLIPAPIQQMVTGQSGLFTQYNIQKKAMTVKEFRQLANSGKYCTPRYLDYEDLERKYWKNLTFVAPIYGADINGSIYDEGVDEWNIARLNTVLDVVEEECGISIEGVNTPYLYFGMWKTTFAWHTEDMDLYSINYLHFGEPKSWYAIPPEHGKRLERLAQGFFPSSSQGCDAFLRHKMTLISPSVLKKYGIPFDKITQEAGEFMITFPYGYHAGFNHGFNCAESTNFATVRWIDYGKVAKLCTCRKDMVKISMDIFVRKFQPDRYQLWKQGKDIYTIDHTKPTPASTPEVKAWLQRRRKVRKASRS
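Test system: N-terminal GST-fused human GASC-1 (KDM4C) fragment, residues 2-372; quantity: GASC-1 enzyme at 10 nM final in reaction; dosing: single dose; schedule: 30 min demethylation and 1 h detection at room temperature; signal: LANCE TR-FRET, excitation 340 nm, emissions 618 and 671 nm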
T cruzi growth-2 – T. cruzi intracellular proliferation inhibitors, confirmation, cell-based, NIH3T3 host, beta-gal parasite, luminescence, cherry-pick; actives 72% (n = 5,600); shares compounds with T cruzi growth-1; inhibition, % at 8.35 µM; T. cruzi beta-gal in NIH3T3, GalScreen luminescence, 90 h;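 active = mean replicate inhibition above about 95% and at least 55% of replicates individually reaching it, limit read from the data; inconclusive = only one of the two criteria is met; inactive = neither criterion is met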
T cruzi growth-3 – inhibitors of intracellular T. cruzi replication, confirmation, NIH3T3 host cells, beta-gal parasites, cherry-pick, set 2 | actives 21% (n = 5,600) | inhibition, % at 2.09 µM | T. cruzi beta-gal in NIH3T3, GalScreen luminescence, 90 h | shares compounds with T cruzi growth-1;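 active = mean inhibition above about 95%, with at least 55% of replicates also reaching it, limit read from the data; inconclusive = meets just one of the two conditions; inactive = meets neither condition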;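 also: plate controls were neutral control median for no effect and positive control median for full effect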
3T3 cytotox – cytotoxicity in mouse NIH/3T3 fibroblasts, confirmation, cytotoxicity control for T. cruzi proliferation inhibitor project, cell-based, cherry-pick, single point. shares compounds with T cruzi growth-1. NIH/3T3 viability, CellTiter-Glo ATP luminescence, 90 h. cytotoxicity (signal decrease), % at 8.35 µM. actives 14% (n = 5,600). AID 651742, 2012;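 active = mean signal decrease across replicates above about 35% based on untreated-well scatter, with enough replicates individually passing, limit read from the data; inconclusive = no rule stated though some were filed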;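 also: 0% = median of neutral control wells and 100% = median of positive control wells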
3T3 cytotox 2 – NIH/3T3 fibroblast cytotoxicity, confirmation, cytotoxicity control, cell-based, cherry-pick, single point, set 2; shares compounds with T cruzi growth-1; NIH/3T3 viability, CellTiter-Glo ATP luminescence, 90 h; inhibition, % at 24.9 µM; actives 56% (n = 5,600); AID 651744, 2012;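 active = mean loss of cell viability signal at or above a set limit, and enough replicates individually reaching it; inconclusive = meets only the mean limit or only the replicate share; inactive = meets neither condition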;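 also: 0% = median of neutral control wells and 100% = median of positive control wells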
Starred values were filed as active, the others as inactive.

What do the screens show for `C[C@H]1CN([C@@H](C)CO)S(=O)(=O)c2ccc(C#CC3CCCCC3)cc2O[C@@H]1CN(C)Cc1cccnc1`?
T cruzi growth-1: 80.8; IDH1 R132H inh: -9.9

How did N#C[C@@H]1[C@H](c2ccc(C#Cc3ccc(F)cc3)cc2)[C@@H](CO)N1C(=O)C1CCC1 do in these assays?
T cruzi growth-1: 92.6; GASC1 inh: -2.5

How did CO[C@H]1CN(C)C(=O)c2cc(NC(=O)CC(F)(F)F)ccc2OC[C@@H](C)N(C(C)=O)C[C@H]1C do in these assays?
GASC1 inh: -0.3

How did CC(C)NC(=O)N1CCCCN2[C@H](CO)[C@@H](c3ccc(C#C[C@H](C)O)cc3)[C@H]2C1 do in these assays?
T cruzi growth-1: 31.1; GASC1 inh: 0.3

Results for CCN(CC(=O)Nc1cc(C(F)(F)F)ccc1Cl)S(=O)(=O)c1ccc(C)cc1 ?
IDH1 R132H inh: -0.6

How did C[C@@H]1CN([C@H](C)CO)C(=O)c2cc(NC(=O)Nc3ccc(F)cc3)ccc2O[C@@H](C)CCCCO[C@H]1CN(C)C do in these assays?
T cruzi growth-1: 39.8; IDH1 R132H inh: 2.2; GASC1 inh: 10.7

What do the screens show for `CN(C(=S)SCc1ccccc1)c1ccccc1`?
IDH1 R132H inh: -0.3

How did COc1ccc(NC(=O)c2ccc(Cn3cc(Br)cn3)cc2)cc1OC do in these assays?
IDH1 R132H inh: 1.5

What do the screens show for `CCC(=O)N1CCCCN2[C@@H](CO)[C@@H](c3ccc(C#Cc4ccccc4F)cc3)[C@@H]2C1`?
T cruzi growth-1: 113.2*; GASC1 inh: -1.5; T cruzi growth-2: 102.2*; T cruzi growth-3: 65.1; 3T3 cytotox: 9.7; 3T3 cytotox 2: 103.3*

Results for N#C[C@@H]1[C@@H](c2ccc(C3=CCCCC3)cc2)[C@H](CO)N1C(=O)NC1CCCCC1 ?
T cruzi growth-1: 97.5*; GASC1 inh: -0.8; T cruzi growth-2: 102.8*; T cruzi growth-3: 66.5; 3T3 cytotox: -9.7; 3T3 cytotox 2: 87.1*

Results for CCC(=O)N1CCCCN2[C@H](CO)[C@H](c3ccc(/C=C/c4ccccc4)cc3)[C@H]2C1 ?
T cruzi growth-1: 117.3*; GASC1 inh: -2.8; T cruzi growth-2: 101.9*; T cruzi growth-3: 66.1; 3T3 cytotox: 26.6; 3T3 cytotox 2: 105.1*

Results for C[C@@H]1CN([C@@H](C)CO)S(=O)(=O)c2ccc(-c3cccc(F)c3)cc2O[C@H]1CN(C)C(=O)c1cccc(F)c1 ?
T cruzi growth-1: 100.0*; IDH1 R132H inh: -0.7; GASC1 inh: 0.2; T cruzi growth-2: 98.1*; T cruzi growth-3: 84.5; 3T3 cytotox: 53.2*; 3T3 cytotox 2: 39.9*

What do the screens show for `COc1ccc(S(=O)(=O)Nc2ccc3c(c2)C(=O)N([C@H](C)CO)C[C@@H](C)[C@H](CN(C)S(=O)(=O)c2ccc(F)cc2)OCCCC[C@@H](C)O3)cc1`?
T cruzi growth-1: 105.2*; IDH1 R132H inh: 3.3; GASC1 inh: -2.7; T cruzi growth-2: 105.3*; T cruzi growth-3: 58.7; 3T3 cytotox: 10.6; 3T3 cytotox 2: 13.5

How did O=C(c1cccc(F)c1)N1CC[C@H]2[C@H](CO)Nc3ccc(-c4ccccc4F)cc3[C@H]21 do in these assays?
T cruzi growth-1: 64.0; GASC1 inh: -1.8

What do the screens show for `Cc1noc(C)c1S(=O)(=O)N(C)C[C@H]1OCCCC[C@@H](C)Oc2ccc(NC(=O)Nc3cccc4ccccc34)cc2C(=O)N([C@@H](C)CO)C[C@@H]1C`?
T cruzi growth-1: 105.2*; IDH1 R132H inh: -1.7; GASC1 inh: -2.2; T cruzi growth-2: 106.7*; T cruzi growth-3: 66.7; 3T3 cytotox: 17.1; 3T3 cytotox 2: 16.4

What do the screens show for `Cc1nnc(SCC(=O)n2c3c(c4ccccc42)CCCC3)n1C`?
IDH1 R132H inh: 0.3

What do the screens show for `CCCN(C)C[C@@H]1Oc2cc(C#Cc3ccc(OC)cc3)ccc2S(=O)(=O)N([C@H](C)CO)C[C@@H]1C`?
T cruzi growth-1: 94.5; IDH1 R132H inh: -2.5; GASC1 inh: 13.9

Results for CCn1c(SCC(=O)Nc2cccc(F)c2)nnc1-c1ccc(OC)cc1 ?
IDH1 R132H inh: 0.3

What do the screens show for `N#C[C@H]1[C@H](c2ccc(-c3cncnc3)cc2)[C@@H](CO)N1C(=O)C1CCOCC1`?
T cruzi growth-1: 33.3; GASC1 inh: 0.0

Results for C[C@@H]1CN([C@H](C)CO)C(=O)c2cc(NC(=O)c3ccncc3)ccc2O[C@@H](C)CCCCO[C@H]1CN(C)C(=O)Nc1ccc(C(F)(F)F)cc1 ?
T cruzi growth-1: 48.6; IDH1 R132H inh: 0.9; GASC1 inh: -0.4

What do the screens show for `CCCNC(=O)N1[C@H](C#N)[C@H](c2ccc(C#Cc3cccc(F)c3)cc2)[C@H]1CO`?
T cruzi growth-1: 93.8; GASC1 inh: -0.8

Results for C[C@@H]1CN([C@@H](C)CO)S(=O)(=O)c2ccc(-c3ccc(C#N)cc3)cc2O[C@H]1CN(C)Cc1cccc(F)c1 ?
GASC1 inh: 0.6

Results for C[C@H](CO)N1C[C@H](C)[C@@H](CN(C)Cc2ccncc2)OCc2ccccc2-c2ccccc2C1=O ?
T cruzi growth-1: inconclusive; IDH1 R132H inh: 13.9; GASC1 inh: 1.1; T cruzi growth-2: 69.0; T cruzi growth-3: 12.9; 3T3 cytotox: -3.1; 3T3 cytotox 2: -7.9

Results for Cc1ccc(S(=O)(=O)Nc2ccc3c(c2)C(=O)N([C@H](C)CO)C[C@H](C)[C@H](CN(C)Cc2ccc4c(c2)OCO4)OCCCC[C@H](C)O3)cc1 ?
T cruzi growth-1: 62.5; IDH1 R132H inh: -0.8; GASC1 inh: -1.9
